# Test results: the array DNA melting data of Ke et al. (doi:10.1101/2024.01.08.574731)
# Tests used:
# [1] = folding enthalpy; higher = less favourable; fluorescence melt of hairpins on a sequencing array, two-state fit; conditions: sodium 0.088 M
# Outline: (§1)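 Library hairpins on a sequenced MiSeq flow cell carried annealed Cy3 and quencher oligos, and their Cy3 fluorescence was imaged in 50 mM Na-HEPES pH 8.0 with 25 mM NaCl, in 2.5 °C steps up to 60 °C. Signals were normalised to Cy3 before quenching and to control constructs. Melting temperature and folding enthalpy were obtained from bootstrapped two-state fits, combined by inverse-variance weighting across four replicates, and the fitted temperatures were then raised by 9.35 °C to match UV melts.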
# [2] = melting temperature; fluorescence melt of hairpins on a sequencing array, two-state fit, raised by 9.35 °C to match UV melts; conditions: sodium 0.088 M
# Outline: as §1
Sequence,folding enthalpy [1] [kcal/mol],Tm [2] [°C]
GGTGGGCGAAAGCCACC (((.(((....)))))),-21.3,66.1
CGAACGGAAACGTGTCG ((((((....))).))),-23.1,38.5
CGACCGGAAACGGACTCG ((((((....)))..))),-12.9,30.7
GACACCGAAAGGTAGGTC ((((((....)))..))),-20.2,38.7
GAGCGACGAAAGTCCTC (((.(((....)))))),-17.1,48.3
GAGCCAGGAAACTGGTTC ((.((((....)))).)),-29.9,49.4
CGCCCGGAAACGGCCGCG ((((((....)))..))),-19.6,43.8
GCCTTGCGAAAGCACGGC (((.(((....))).))),-49.4,57.8
GCGTGTCGACGC ((((....)))),-24.6,55.4
GGTGGATCGAAAGATACC (((..(((....)))))),-18.4,35.6
GTCGAGGGAAACTTCGGC (.(((.(....).))).),-24.6,36.4
GAGTTCGAAAGAACTC ((((((....)))))),-38,66.2
GATCGTGTCTACGATC ((((((....)))))),-38.3,59.8
GATGCTGGAAACAACATC ((((.((....)).)))),-31.4,36.2
GTTTGCCGAAAGGCAAC (((.(((....)))))),-10.7,50.4
CGTGAGCGGAAACGCACG (((..(((....)))))),-22.2,45.9
GTACGCGAAAGCGCTTAC ((((((....)))..))),-9.36,29.4
GGGCACGGAAACATGCCC (((((.(....).))))),-37.6,51.5
GCACGAGGAAACTCGCGC ((.((((....)))).)),-43.5,54.5
GGACTCGGAAACGAGTTC (.(((((....))))).),-38.3,53.6
GGCCAGGGAAACCCAGCC (((..((....))..))),-30.5,42.1
GTCTACGAAAGTACGGAC ((((((....)))..))),-12.1,34.1
GATCCCGAAAGGGAGATC ((((((....)))..))),-20.6,50.5

Sequence,folding enthalpy [1] [kcal/mol],Tm [2] [°C]
GCCCCTGCGAAAGCAGGC (((..(((....)))))),-4.68,42.4
GCATGGCGAAAGCGTTGC (((..((....))..))),-21.5,48
GATGGTGGAAACACCATC (((((((....))))))),-39.4,65.1
GTAGGTCCGAAAGGATAC (((..(((....)))))),-12.1,28.8
GTTGGGCGAAAGCCGAAC (((.(((....))).))),-19.5,53.2
GATCGTTCATACGATC ((((((....)))))),-46.9,54.9
GACAAACGAAAGTTCGTC (((.(((....))).))),-25.2,43.2
ACTTCGAAAGAAGT (((((....))))),-20.8,50.8
GTCCCCCGAAAGGGCGAC (((.(((....))).))),-21.6,49.1
GATCGTAGGACGATC ((((((...)))))),-44.2,54.7
GGCAAAGGAAACCTTGCC (((((.(....).))))),-31.5,49.3
GTAACCGAAAGGTACTAC ((((((....)))..))),-16.9,40.8
GATCGCAGTCGCGATC ((((((....)))))),-34.5,68.5
GCTGTGCGAAAGCAGCGC ((..(((....)))..)),-21,57.1
GTCTTATCGAAAGATGAC (((..(((....)))))),-20.1,28.5
GCGTAGCCGAAAGGCCGC (((..(((....)))))),-16.8,58
CGCTCGGAAACGATAGCG ((((((....)))..))),-30.9,46.9
GATCAGTTACTGATC ((((((...)))))),-41.7,51.4
GAGGACGAAAGTCGTCTC ((((((....)))..))),-28.6,52.2
GGTCACGGAAACATGACC (((((.(....).))))),-28.4,44.4
GCACGAGGAAACCCGTGC (((((.(....).))))),-45.2,58.2
GCGTCCGGACGC ((((....)))),-40.9,60.3
GTGACCGAAAGGTACCAC ((((((....)))..))),-11.6,35.1

Sequence,folding enthalpy [1] [kcal/mol],Tm [2] [°C]
GGGGTAGGAAACTACTCC ((.((((....)))).)),-30.1,47.6
GTAGGTCGAAAGACTAC (((.(((....)))))),-17.6,43.3
GAATATGCGAAAGCATTC (((..(((....)))))),-9.12,25
GCATAGCGAAAGCAGTGC (((..((....))..))),-17,53.7
GTGCACGAAAGTGAGCAC ((((((....)))..))),-32.4,51.6
GTATGGGGAAACCCATAC (((((((....))))))),-33.5,59
GATATGAAAATATC (((((....))))),-15.7,35.7
GTACTCCCGAAAGGGTAC (((..(((....)))))),-12.9,33.5
GGGATGGGAAACCGTTCC ((.(.((....)).).)),-27,39.1
GAGAAGGAAACTTCTC ((((((....)))))),-23.3,48.3
CGAAGGAAACTTCG (((((....))))),-21.5,48.6
GTTGTACGAAAGTATAAC (((.(((....))).))),-26.9,47.6
GATCCGTCACCGGATC ((((((....)))))),-41.6,57.2
GGCGTTGGAAACGATGCC (((.(.(....).).))),-24.9,48
GACGACGAAAGTCATGTC ((((((....)))..))),-15.2,40.3
GCCTGTCGAAAGACCGGC (((.(((....))).))),-39.5,55.8
GATCAGCCAGCTGATC ((((((....)))))),-40.1,56.5
GCCGCGCGAAAGCGTAGC ((..(((....)))..)),-13.8,48.9
GACATGGGAAACCGTGTC ((((.((....)).)))),-30.9,52.1
GATCCAACTTGGATC ((((((...)))))),-29,51.2
GATCAGGTTCTGATC ((((((...)))))),-34.1,50.5
GCTTAGCCGAAAGGCAGC (((..(((....)))))),-16.4,45.5
GACTGGGGAAACCCGGTC (((.(((....))).))),-41.7,54.1

Sequence,folding enthalpy [1] [kcal/mol],Tm [2] [°C]
GAATAGGGAAACCTATTC (((((((....))))))),-42.1,50
GTCTGTGAAAACAGAC ((((((....)))))),-36.1,57.8
GGAGAACCGAAAGGTTCC (((..(((....)))))),-9.16,43.1
GGCTTGGGAAACCAAGTC (.(((((....))))).),-29.4,52.4
GCTAATCCGAAAGGAAGC (((..(((....)))))),-16.5,33.1
GCATGCGAAAGCAGATGC ((((((....)))..))),-24.6,51.4
GGGATCGAAAGATCCCCC ((((((....)))..))),-10.2,68.2
GATCCCGAGGGGATC ((((((...)))))),-42.5,62.6
GATCATCGTGATGATC ((((((....)))))),-38.4,57.8
GGGCCGTCGAAAGACCCC (((..(((....)))))),-16.6,44.4
GTGGTTCGAAAGAACAC (((.(((....)))))),-16.8,47.8
GTTTCGCGAAAGCGTAAC (((.(((....))).))),-21.9,48.6
GATCGAAAATTCGATC ((((((....)))))),-33.9,50
GTTTACCGAAAGGTGAAC (((.(((....))).))),-33,51.4
GCTAACCCGAAAGGGAGC (((..(((....)))))),-15.6,41.1
GCCTCGCGAAAGCTTGGC (((..((....))..))),-25.5,51.4
GAGTTAGGAAACTGACTC ((((.((....)).)))),-36.6,42.4
GCCGGTCGAAAGACGGGC (((.(((....))).))),-39.9,63.9
GGTCGCCGAAAGGCCACC (((.(((....))).))),-15.7,48.1
GAGGAGGGAAACTTCCTC (((((.(....).))))),-25.6,41.9
GTCCCTGAAAAGGGAC ((((((....)))))),-34.6,67.7
GTAGGACGAAAGTCGTAC (((.(((....))).))),-35.6,53.2
GCCGTGCGAAAGCCTGGC (((..((....))..))),-20.4,56.2
